For assay [1], the system named is SNU-182. In words: Growth inhibition of human SNU182 cells at <50 uM after 48 hrs by CCK8 assay. The class given is functional, cell-based.
Assay [2] deals with Mothers against decapentaplegic homolog 2 (Homo sapiens) (UniProt Q15796). Nature of the assay: Inhibition of TGFbeta1-induced SMAD2 phosphorylation in human SNU182 cells at 20 to 40 uM preincubated for 2 hrs followed by TGFbeta1 addition measured after 48 hrs in presence of (E)-1-(9-Ethyl-9H-carbazol-3-yl)-5-(4-hydroxy-3-methoxyphenyl)pent-1-en-3-one by Western blot method. In kind it is cell-based. In a few lines:
(§1)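 SNU182 cells given the mixture (20 and 40 µM) for 2 h, then TGF-β1 5 ng/ml for 48 h. Smad2/3 phosphorylation by Western blot, with total Smad2/3 as loading control.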

Assay [3] concerns SNU-182. In words: Inhibition of TGFbeta1-induced epithelial-mesenchymal transition in human SNU182 cells assessed as reduction in MMP9 mRNA expression at 40 uM preincubated for 2 hrs followed by TGFbeta1 addition measured after 48 hrs by qRT-PCR method. The class given is functional, cell-based. In a few lines:
(§2)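 SNU182 cells pretreated 2 h with single agents (12.5 or 40 µM) or the mixture (20 or 40 µM), then TGF-β 5 ng/ml for 48 h. MMP-2 and MMP-9 mRNA measured by RT-PCR with densitometry and by qRT-PCR, fold change by the 2^-ΔΔCt method. Mean±SD of triplicates.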

The test system of assay [4] is SNU-182. In words: Inhibition of TGFbeta1-induced epithelial-mesenchymal transition in human SNU182 cells assessed as reduction in MMP9 activity measured after 48 hrs in presence of (E)-1-(9-Ethyl-9H-carbazol-3-yl)-5-(4-hydroxy-3-methoxyphenyl)pent-1-en-3-one by gelatin zymography assay. The class given is functional, cell-based. In a few lines:
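Cells serum-starved overnight in 0.2% FBS medium, then left untreated or given TGF-β 5 ng/ml and/or the mixture for 48 h. MMP-2 and MMP-9 activity in conditioned medium determined by gelatin zymography.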

The target in assay [5] is T1, NF-kappa-B inhibitor alpha (Homo sapiens) (UniProt P25963).
T1 sequence (whole entry): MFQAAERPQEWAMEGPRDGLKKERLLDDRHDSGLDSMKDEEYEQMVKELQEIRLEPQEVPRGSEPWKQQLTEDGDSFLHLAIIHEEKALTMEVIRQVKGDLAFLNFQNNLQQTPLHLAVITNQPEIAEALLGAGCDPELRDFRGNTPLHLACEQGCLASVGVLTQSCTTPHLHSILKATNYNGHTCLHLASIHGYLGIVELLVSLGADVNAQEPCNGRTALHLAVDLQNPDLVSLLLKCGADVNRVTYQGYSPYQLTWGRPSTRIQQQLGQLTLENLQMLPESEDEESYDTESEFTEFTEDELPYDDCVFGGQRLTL
In words: Inhibition of TGFbeta1-induced IkB-alpha phosphorylation in human SNU182 cells at 20 to 40 uM preincubated for 2 hrs followed by TGFbeta1 addition measured after 120 mins in presence of (E)-1-(9-Ethyl-9H-carbazol-3-yl)-5-(4-hydroxy-3-methoxyphenyl)pent-1-en-3-one by Western blot method. The class given is cell-based. In a few lines:
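SNU182 cells pretreated with the mixture (20 and 40 µM) for 2 h, then exposed to TGF-β1 for 120 min. IκB protein assessed by Western blot, with GAPDH loading control.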

For assay [6], the species on record is Homo sapiens. Nature of the assay: Inhibition of TGFbeta1-induced NF-kB nuclear translocation in human SNU182 cells preincubated for 2 hrs followed by TGFbeta1 addition measured after 12 hrs in presence of (E)-1-(9-Ethyl-9H-carbazol-3-yl)-5-(4-hydroxy-3-methoxyphenyl)pent-1-en-3-one by Western blot method. The class given is cell-based. In outline:
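Mixture added to SNU182 cells for 2 h before TGF-β1 for 12 h. Cytosolic and nuclear fractions analysed by Western blot for NF-κB, with COX4 as cytosolic and Lamin B1 as nuclear marker.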

In assay [7] the target is Mitogen-activated protein kinase; ERK1/ERK2 (Homo sapiens) (UniProt P27361+P28482). In words: Inhibition of TGFbeta1-induced p44/42 MAPK phosphorylation in human SNU182 cells measured after 48 hrs in presence of (E)-1-(9-Ethyl-9H-carbazol-3-yl)-5-(4-hydroxy-3-methoxyphenyl)pent-1-en-3-one by Western blot method. In kind it is cell-based. In a few lines: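 SNU182 cells incubated 48 h with TGF-β1 5 ng/ml alone or together with the mixture at 20 and 40 µM, then lysed. Phospho-p42/44 MAPK detected by Western blot, with total p42/44 MAPK as loading control.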

Assay [8] is filed under the species Homo sapiens. Nature of the assay: Inhibition of TGFbeta1-induced NF-kB binding activity in human SNU182 cells at 20 to 40 uM measured after 48 hrs in presence of (E)-1-(9-Ethyl-9H-carbazol-3-yl)-5-(4-hydroxy-3-methoxyphenyl)pent-1-en-3-one by luciferase reporter gene assay. The class given is cell-based. In outline:
(§3)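 Cells transfected with pGL4.32-NF-κB-RE-Luc or empty pGL4.32, then treated with the mixture and/or TGF-β1. Luciferase reporter activity read. Mean±SD of triplicates.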

In assay [9] the target is Transcription factor Jun (Homo sapiens) (UniProt P05412). In words: Inhibition of TGFbeta1-induced AP-1 binding activity in human SNU182 cells at 20 to 40 uM measured after 48 hrs in presence of (E)-1-(9-Ethyl-9H-carbazol-3-yl)-5-(4-hydroxy-3-methoxyphenyl)pent-1-en-3-one by luciferase reporter gene assay. In kind it is cell-based. In outline:
(§4)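 SNU182 transfected with pGL4.44-AP-1-RE-Luc or empty pGL4.44, pretreated with the mixture (20 and 40 µM), then stimulated with TGF-β1 or DMSO. Luciferase reporter activity read. Mean±SD of triplicates.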

Assay [10] deals with SNU-182. In words: Growth inhibition of human SNU182 cells at <12.5 uM after 48 hrs by CCK8 assay. The class given is functional, cell-based.
Assay [11] relates to SNU-182. In words: Growth inhibition of human SNU182 cells assessed as cell survival at 12.5 uM after 48 hrs by CCK8 assay relative to control. The note with it: SNU-182, 48 h, read-out: Survival. In kind it is functional. In outline: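 SNU182 human hepatocellular carcinoma cells were exposed to compound at 6.25, 12.5, 25, 50 and 100 µM in serum-free DMEM for 48 h. Viability was read by CCK-8, where WST-8 is reduced by cellular dehydrogenases to a soluble formazan, and expressed as survival relative to vehicle control. Values are mean±SD of triplicates.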

For assay [12], the target named is Mothers against decapentaplegic homolog 2 (Homo sapiens) (UniProt Q15796). In words: Inhibition of TGFbeta1-induced SMAD2 phosphorylation in human SNU182 cells at 20 to 40 uM preincubated for 2 hrs followed by TGFbeta1 addition measured after 48 hrs in presence of zingerone by Western blot method. In kind it is cell-based. In outline: as §1
Assay [13] has as its system SNU-182. Nature of the assay: Inhibition of TGFbeta1-induced epithelial-mesenchymal transition in human SNU182 cells assessed as reduction in MMP2 mRNA expression preincubated for 2 hrs followed by TGFbeta1 addition measured after 48 hrs in presence of zingerone by qRT-PCR method. The class given is functional, cell-based. In a few lines: as §2
For assay [14], the species on record is Homo sapiens. Nature of the assay: Inhibition of TGFbeta1-induced NF-kB binding activity in human SNU182 cells at 20 to 40 uM measured after 48 hrs in presence of zingerone by luciferase reporter gene assay. The class given is cell-based. In a few lines:
as §3

In assay [15] the target is Transcription factor Jun (Homo sapiens) (UniProt P05412). In words: Inhibition of TGFbeta1-induced AP-1 binding activity in human SNU182 cells at 20 to 40 uM measured after 48 hrs in presence of zingerone by luciferase reporter gene assay. In kind it is cell-based. In outline:
as §4

This is an account of results in ChEMBL document CHEMBL3992541, “Combined treatment with zingerone and its novel derivative synergistically inhibits TGF-β1 induced epithelial-mesenchymal transition, migration and invasion of human hepatocellular carcinoma cells” (2017).

Activity calls are given as the source filed them. The calls are words filed in the database; no cut-off is given here.

Transcription factor Jun (Homo sapiens), sequence (P05412 whole entry): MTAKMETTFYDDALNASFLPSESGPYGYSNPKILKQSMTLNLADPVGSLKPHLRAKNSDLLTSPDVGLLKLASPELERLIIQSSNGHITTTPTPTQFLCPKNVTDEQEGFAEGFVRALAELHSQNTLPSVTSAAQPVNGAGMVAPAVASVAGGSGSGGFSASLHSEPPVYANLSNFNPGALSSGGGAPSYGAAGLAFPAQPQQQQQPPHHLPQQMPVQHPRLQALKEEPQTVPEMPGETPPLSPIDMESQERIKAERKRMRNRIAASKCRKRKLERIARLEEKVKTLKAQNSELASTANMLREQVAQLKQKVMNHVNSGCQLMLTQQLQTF
Mothers against decapentaplegic homolog 2 (Homo sapiens), sequence (Q15796 whole entry): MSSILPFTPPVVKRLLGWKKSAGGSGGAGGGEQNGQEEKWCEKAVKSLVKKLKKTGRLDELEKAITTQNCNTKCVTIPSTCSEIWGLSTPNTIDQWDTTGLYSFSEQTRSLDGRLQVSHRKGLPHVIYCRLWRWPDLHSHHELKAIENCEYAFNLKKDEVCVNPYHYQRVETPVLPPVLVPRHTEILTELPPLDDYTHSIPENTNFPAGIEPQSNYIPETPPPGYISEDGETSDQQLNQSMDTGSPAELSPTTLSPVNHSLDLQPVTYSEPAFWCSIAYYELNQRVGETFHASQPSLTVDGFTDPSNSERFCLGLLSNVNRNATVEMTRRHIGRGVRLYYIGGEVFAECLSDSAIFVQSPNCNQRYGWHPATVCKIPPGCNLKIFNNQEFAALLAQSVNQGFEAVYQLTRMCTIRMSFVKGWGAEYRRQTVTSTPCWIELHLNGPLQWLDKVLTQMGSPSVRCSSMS
Mitogen-activated protein kinase; ERK1/ERK2 (Homo sapiens), sequence (P27361 whole entry, looked up): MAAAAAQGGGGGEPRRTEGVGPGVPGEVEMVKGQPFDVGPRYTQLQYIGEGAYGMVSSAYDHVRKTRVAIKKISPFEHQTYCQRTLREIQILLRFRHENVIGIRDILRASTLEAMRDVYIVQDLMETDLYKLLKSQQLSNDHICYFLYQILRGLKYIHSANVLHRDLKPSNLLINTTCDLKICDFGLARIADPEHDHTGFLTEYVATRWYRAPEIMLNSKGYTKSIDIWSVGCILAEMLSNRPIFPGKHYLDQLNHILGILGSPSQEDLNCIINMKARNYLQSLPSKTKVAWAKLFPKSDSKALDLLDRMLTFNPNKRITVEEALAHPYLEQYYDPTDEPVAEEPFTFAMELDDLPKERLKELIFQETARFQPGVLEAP
Mitogen-activated protein kinase; ERK1/ERK2 (Homo sapiens), sequence (P28482 whole entry, looked up): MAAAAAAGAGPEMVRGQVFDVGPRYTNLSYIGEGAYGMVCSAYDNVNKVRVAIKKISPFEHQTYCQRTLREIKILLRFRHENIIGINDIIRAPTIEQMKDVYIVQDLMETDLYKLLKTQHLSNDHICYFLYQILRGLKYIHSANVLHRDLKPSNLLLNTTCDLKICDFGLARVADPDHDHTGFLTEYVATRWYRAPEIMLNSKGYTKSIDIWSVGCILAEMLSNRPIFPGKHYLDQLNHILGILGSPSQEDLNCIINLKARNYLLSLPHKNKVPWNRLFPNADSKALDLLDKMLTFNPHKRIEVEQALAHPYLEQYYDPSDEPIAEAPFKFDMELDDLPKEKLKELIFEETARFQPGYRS

Consider `COc1cc(CCC(C)=O)ccc1O`, for which the “growth inhibition (GI)” value in assay [1] was “inactive”. The inhibition entry in [2], in [4], in [5], in assay [8] and in [9] was “Active” throughout. The inhibition result in assay [3] was “inactive”. The inhibition entry in assay [6] and in assay [7] was “Dose-dependent effect” throughout.

Take `CCn1c2ccccc2c2cc(/C=C/C(=O)CCc3ccc(O)c(OC)c3)ccc21`: the “growth inhibition (GI)” value in assay [10] was “inactive”. In assay [11], the viability at 12.5 µM is > 90%. The inhibition entry in assay [12], in assay [14] and in assay [15] was “Active” each time. Also, in [13], the inhibition entry was “Dose-dependent effect”.
